In ChEMBL document CHEMBL1153378, “Synthesis and evaluation of myxochelin analogues as antimetastatic agents” (Bioorg Med Chem, 2009):
The source made the active and inactive calls. The rule behind the calls is not given here.

Legend:
[1] = Antiinvasive activity against mouse 26-L5 cells assessed as inhibition of cell invasion by Matrigel assay; type: functional, cell-based
[2] = Antiinvasive activity against mouse 26-L5 cells assessed as inhibition of cell invasion at 2.5 uM by Matrigel assay; type: functional
[3] = Cytotoxicity against mouse 26-L5 cells after 24 hrs; type: functional, cell-based
Procedure, shortened: (§1)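 Murine colon 26-L5 carcinoma cells at 1 × 10⁴ cells/well in RPMI with 10% FCS and L-glutamine, exposed to test compound at various concentrations (DMSO solutions) for 24 h. Wells PBS-washed, crystal violet stain 30 min, dye extracted with 30% acetic acid, absorbance read at 590 nm. Mean ± SD; Student's two-tailed t-test vs control.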

[4] = Cytotoxicity against mouse 26-L5 cells at 7.5 uM after 24 hrs; type: functional; procedure, shortened: as §1
[5] = Cytotoxicity against mouse 26-L5 cells at 5.6 uM after 24 hrs; type: functional; procedure, shortened: as §1
[6] = species: Mus musculus; test: Inhibition of cell migration of mouse 26-L5 cells at 2.5 uM by Matrigel assay; type: functional
[7] = species: Mus musculus; test: Inhibition of mouse 26-L5 cells adhesion to extracellular matrix proteins at 2.5 uM after 24 hrs by crystal violet assay; type: functional
Procedure, shortened: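 Colon 26-L5 cells pre-treated with compound 24 h at 37 °C, 5% CO₂, then resuspended in RPMI/10% FCS/L-glutamine and seeded at 4 × 10⁴ cells/well on fibronectin- or Matrigel-coated wells. Attachment 1 h at 37 °C; non-adherent cells aspirated; adherent cells fixed in 20% formalin 4 °C 1 h, crystal violet stained 30 min. Mean ± SD, two-tailed t-test.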

[8] = target: Matrix metalloproteinase-9 (Mus musculus) (UniProt P41245); test: Inhibition of MMP9 in mouse 26-L5 cells at 2.5 uM by gelatin based zymography assay; type: cell-based
Procedure, shortened: (§2)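 Gelatin zymography: conditioned medium of colon 26-L5 cells run non-reducing on 10% SDS–PAGE with 0.1% gelatin. Gels rinsed twice 1 h at room temperature (50 mM Tris–HCl, 2.5% Triton X-100, 5 mM CaCl₂, 0.05% NaN₃), strips incubated 24 h at 37 °C in reaction buffer with test compound at various concentrations, then Coomassie stained. Mean ± SD, two-tailed t-test.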

[9] = target: 72 kDa type IV collagenase (Mus musculus) (UniProt P33434); test: Inhibition of MMP2 in mouse 26-L5 cells at 2.5 uM by gelatin based zymography assay; type: cell-based; procedure, shortened: as §2
[10] = Antimetastatic activity against mouse 26-L5 cells xenografted BALB/c mouse assessed as inhibition of lung tumor metastasis at 50 mg/kg, ip dosed once daily for 14 days; type: functional; conditions: 336 h, route intraperitoneal
Procedure, shortened: (§3)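 BALB/c mice injected iv via tail vein with colon 26-L5 cells in cold PBS; compound given ip at 50 mg/kg (1 mg/mouse in 200 µL PBS); controls received 200 µL PBS. Body weight followed; mice killed 14 days after inoculation, lungs fixed in Bouin's solution, surface colonies counted under dissecting microscope. Student's two-tailed t-test.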

[11] = test system: Mus musculus; test: Toxicity in mouse 26-L5 cells xenografted BALB/c mouse assessed as body weight loss at 50 mg/kg, ip dosed once daily for 14 days; type: organism-based; set-up: dose 50 mg/kg, route intraperitoneal; conditions: in vivo, 336 h; procedure, shortened: as §3
[12] = target: 72 kDa type IV collagenase (Mus musculus) (UniProt P33434); test: Inhibition of MMP2 in mouse 26-L5 cells at 0.25 uM by gelatin based zymography assay; type: cell-based; procedure, shortened: as §2
[13] = target: Matrix metalloproteinase-9 (Mus musculus) (UniProt P41245); test: Inhibition of MMP9 in mouse 26-L5 cells at 0.25 uM by gelatin based zymography assay; type: cell-based; procedure, shortened: as §2

72 kDa type IV collagenase (Mus musculus), sequence (P33434 whole entry): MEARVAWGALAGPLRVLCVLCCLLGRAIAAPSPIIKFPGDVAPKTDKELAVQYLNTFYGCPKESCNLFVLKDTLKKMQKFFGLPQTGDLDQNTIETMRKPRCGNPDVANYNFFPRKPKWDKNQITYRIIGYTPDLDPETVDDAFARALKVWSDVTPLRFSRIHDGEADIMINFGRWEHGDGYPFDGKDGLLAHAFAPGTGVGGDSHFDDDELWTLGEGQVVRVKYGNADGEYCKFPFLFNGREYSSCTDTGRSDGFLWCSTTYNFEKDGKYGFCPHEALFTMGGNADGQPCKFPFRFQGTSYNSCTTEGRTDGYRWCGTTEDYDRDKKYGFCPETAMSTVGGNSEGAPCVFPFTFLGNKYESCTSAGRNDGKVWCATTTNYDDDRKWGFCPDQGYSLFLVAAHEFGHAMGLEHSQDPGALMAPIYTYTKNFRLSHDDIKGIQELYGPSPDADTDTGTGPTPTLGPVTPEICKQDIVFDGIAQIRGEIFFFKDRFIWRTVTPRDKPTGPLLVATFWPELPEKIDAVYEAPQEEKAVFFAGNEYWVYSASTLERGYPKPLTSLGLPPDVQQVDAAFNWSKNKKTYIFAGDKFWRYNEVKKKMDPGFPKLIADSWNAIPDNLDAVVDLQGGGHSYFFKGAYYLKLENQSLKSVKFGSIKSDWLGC
Matrix metalloproteinase-9 (Mus musculus), sequence (P41245 whole entry): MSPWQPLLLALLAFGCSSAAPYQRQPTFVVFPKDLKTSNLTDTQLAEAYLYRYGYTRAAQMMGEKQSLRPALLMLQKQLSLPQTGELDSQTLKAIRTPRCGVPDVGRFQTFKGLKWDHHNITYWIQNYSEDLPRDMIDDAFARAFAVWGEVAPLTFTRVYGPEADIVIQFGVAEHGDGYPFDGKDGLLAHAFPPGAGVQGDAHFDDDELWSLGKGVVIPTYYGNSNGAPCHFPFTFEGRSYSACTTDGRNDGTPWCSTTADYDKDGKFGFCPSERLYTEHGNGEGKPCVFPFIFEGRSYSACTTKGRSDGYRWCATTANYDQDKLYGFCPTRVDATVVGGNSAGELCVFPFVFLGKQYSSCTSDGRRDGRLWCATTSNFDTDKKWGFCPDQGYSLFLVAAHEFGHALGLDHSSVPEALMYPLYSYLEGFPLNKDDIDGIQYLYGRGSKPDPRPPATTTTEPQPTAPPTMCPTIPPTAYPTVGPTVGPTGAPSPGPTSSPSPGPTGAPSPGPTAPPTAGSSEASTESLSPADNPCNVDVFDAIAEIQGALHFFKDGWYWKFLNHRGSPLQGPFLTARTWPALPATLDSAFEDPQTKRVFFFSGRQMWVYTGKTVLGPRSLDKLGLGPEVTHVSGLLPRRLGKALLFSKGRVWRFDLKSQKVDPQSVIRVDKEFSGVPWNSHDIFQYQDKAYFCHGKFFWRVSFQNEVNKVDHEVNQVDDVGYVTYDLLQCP

IC50 [1] | SMILES | inhibition at 2.5 µM [2] | IC50 [3] | inhibition at 7.5 µM [4] | other results
> 2500 nM | O=C(NCCCCCNC(=O)c1cccc(O)c1O)c1cccc(O)c1O | 45% | 2700 nM | – | –
590 nM | O=C(NCCCC[C@@H](CO)NC(=O)c1cccc(O)c1O)c1cccc(O)c1O | – | > 7500 nM | 20% | inhibition [6]: inactive; inhibition [7]: inactive; inhibition [8]: 39%; inhibition [9]: 35%
980 nM | O=C(NCCCC[C@H](NC(=O)c1cccc(O)c1O)C(=O)NO)c1cccc(O)c1O | – | > 7500 nM | 0% | –
> 2500 nM | N#C[C@H](CCCCNC(=O)c1cccc(O)c1O)NC(=O)c1cccc(O)c1O | 45% | 7500 nM | – | –
91 nM | NC(=O)[C@H](CCCCNC(=O)c1cccc(O)c1O)NC(=O)c1cccc(O)c1O | – | > 7500 nM | 0% | inhibition in vivo at 50 mg/kg [10]: 35%; Activity [11]: Non-toxic; inhibition [6]: inactive; inhibition [7]: inactive; inhibition [12]: 44%; inhibition [13]: 33%
> 2500 nM | O=C(NCCCC[C@H](NC(=O)c1cccc(O)c1O)C(=O)O)c1cccc(O)c1O | 30% | > 7500 nM | 0% | –
1500 nM | COC(=O)[C@H](CCCCNC(=O)c1cccc(O)c1O)NC(=O)c1cccc(O)c1O | – | > 7500 nM | 10% | –
730 nM | NC[C@H](CCCCNC(=O)c1cccc(O)c1O)NC(=O)c1cccc(O)c1O | – | > 7500 nM | 40% | –
2200 nM | O=C(NCCCC[C@H](CO)NC(=O)c1cccc(O)c1O)c1cccc(O)c1O | – | > 7500 nM | 30% | –
1700 nM | COC(=O)[C@H](CCCCCNC(=O)c1cccc(O)c1O)NC(=O)c1cccc(O)c1O | – | 1600 nM | – | –

The remaining lines, values behind:

SMILES | IC50 [1] | inhibition at 2.5 µM [2] | IC50 [3] | inhibition at 7.5 µM [4] | other results
COC(=O)[C@H](CCCNC(=O)c1cccc(O)c1O)NC(=O)c1cccc(O)c1O | 2500 nM | – | > 7500 nM | 45% | –
O=C(NCCCC[C@@H](CNC(=O)c1cccc(O)c1O)NC(=O)c1cccc(O)c1O)c1cccc(O)c1O | 520 nM | – | > 5600 nM | – | inhibition at 5.6 µM [5]: 0%
COC(=O)[C@H](CCCCNC(=O)c1ccccc1)NC(=O)c1cccc(O)c1O | > 2500 nM | 0% | > 7500 nM | 0% | –
COC(=O)[C@H](CCCCNC(=O)c1cccc(O)c1O)NC(C)=O | 2400 nM | – | > 7500 nM | 0% | –
COC(=O)[C@H](CCCCNC(=O)c1cccc(O)c1O)NC(=O)c1ccccc1 | 1000 nM | – | > 7500 nM | 0% | –
NC(=O)[C@H](CCCCNC(=O)c1cccc(O)c1O)NC(=O)c1ccccc1 | 260 nM | – | > 7500 nM | 0% | –
COC(=O)[C@H](CCNC(=O)c1cccc(O)c1O)NC(=O)c1cccc(O)c1O | > 2500 nM | 40% | > 7500 nM | 13% | –
COC(=O)[C@H](CCCCNC(=O)c1cccc(OC)c1OC)NC(=O)c1cccc(OC)c1OC | > 2500 nM | 25% | > 7500 nM | 0% | –
